Measurements reported in ChEMBL document CHEMBL2413051, “Antibacterial activity of quinoxalines, quinazolines, and 1,5-naphthyridines” (2013).
Converted amounts (≈) assume the structure as drawn. The source made the active and inactive calls. The calls are words filed in the database; no cut-off is given here.

Columns and labels:
[1] = biological target: T1, Cell division protein FtsZ (Staphylococcus aureus) (UniProt P0A031); experiment: Stimulation of purified Staphylococcus aureus FtsZ polymerization at 40 ug/ml by microtiter plate based light-scattering assay in presence of 10 mM depolymerizing agent GDP
T1 sequence (whole entry): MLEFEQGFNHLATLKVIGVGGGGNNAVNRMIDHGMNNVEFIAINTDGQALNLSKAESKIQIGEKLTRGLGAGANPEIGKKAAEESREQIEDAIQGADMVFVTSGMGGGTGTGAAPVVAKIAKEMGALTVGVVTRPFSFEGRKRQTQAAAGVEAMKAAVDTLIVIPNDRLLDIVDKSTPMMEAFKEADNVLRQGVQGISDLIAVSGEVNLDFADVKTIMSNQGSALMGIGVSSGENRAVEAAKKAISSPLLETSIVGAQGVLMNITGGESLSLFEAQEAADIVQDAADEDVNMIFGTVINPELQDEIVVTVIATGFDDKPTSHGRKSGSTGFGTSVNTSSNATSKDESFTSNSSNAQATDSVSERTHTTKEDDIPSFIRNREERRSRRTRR

[2] = tested on: Enterococcus faecalis; experiment: microbe, parasite or virus in culture; type: functional; conditions: ATCC 51575
[3] = tested on: Enterococcus faecalis; experiment: microbe, parasite or virus in culture; type: functional; conditions: ATCC 19433
[4] = tested on: Staphylococcus aureus; experiment: microbe, parasite or virus in culture; type: functional; conditions: ATCC 33591
[5] = tested on: Staphylococcus aureus; experiment: microbe, parasite or virus in culture; type: functional; conditions: 8325-4
[6] = tested on: Enterococcus faecalis; experiment: Ratio of MBC to MIC for vancomycin-resistant Enterococcus faecalis ATCC 51575; type: functional
How it was run: (§1)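 Ratio of MBC to MIC, both in µg/mL. MIC was found by CLSI broth microdilution as the lowest concentration giving ≥90% growth inhibition. MBC was found by a previously described method. Per CLSI, a ratio of 1–2 is read as bactericidal and ≥8 as bacteriostatic.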

[7] = tested on: Enterococcus faecalis; experiment: Bactericidal activity against vancomycin-resistant Enterococcus faecalis ATCC 51575; type: functional
[8] = tested on: Staphylococcus aureus; experiment: Ratio of MBC to MIC for methicillin-sensitive Staphylococcus aureus 8325-4; type: functional
[9] = tested on: Staphylococcus aureus; experiment: Bactericidal activity against methicillin-resistant Staphylococcus aureus ATCC 33591; type: functional
[10] = biological target: T1, Cell division protein FtsZ (Staphylococcus aureus); experiment: Stimulation of purified Staphylococcus aureus FtsZ polymerization at 80 ug/ml by microtiter plate based light-scattering assay
[11] = tested on: Staphylococcus aureus; experiment: Bactericidal activity against methicillin-sensitive Staphylococcus aureus 8325-4; type: functional
How it was run: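 MBC against MSSA strain 8325-4, determined per a previously described method; paired MIC by CLSI broth microdilution, MIC being lowest concentration giving ≥90% growth inhibition.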

[12] = tested on: Staphylococcus aureus; experiment: Ratio of MBC to MIC for methicillin-resistant Staphylococcus aureus ATCC 33591; type: functional; how it was run: as §1
[13] = biological target: T1, Cell division protein FtsZ (Staphylococcus aureus); experiment: Stimulation of purified Staphylococcus aureus FtsZ polymerization at 40 ug/ml by microtiter plate based light-scattering assay

Row | Structure (SMILES) | Activity [1] | MIC [2] | MIC [3] | MIC [4] | MIC [5] | Ratio [6] | MBC [7] | Ratio [8] | MBC [9] | Activity [10] | MBC [11] | Ratio [12] | Activity [13]
1 | C[n+]1ccnc2ccccc21.[I-] | Active | > 64 µg/mL | > 64 µg/mL | > 64 µg/mL | 32 µg/mL |  |  |  |  |  |  |  | 
2 | COC(=O)c1cc(-c2ccc(C(C)(C)C)cc2)cc(-c2c[n+](C)c3ccccc3n2)c1.[I-] | Active | 4 µg/mL | 4 µg/mL | 1 µg/mL | 1 µg/mL |  |  |  |  |  |  |  | 
3 | CCC[C@@H]1C[C@@H](C(=O)N[C@@H]([C@H]2O[C@H](SC)[C@H](O)[C@@H](O)[C@H]2O)[C@H](C)Cl)N(C)C1 [CLINDAMYCIN] |  | > 64 µg/mL | 2 µg/mL (≈ 4.71 µM) | > 64 µg/mL | 0.03 µg/mL (≈ 0.0706 µM) |  |  |  |  |  |  |  | 
4 | C[n+]1cc(-c2cc(C(=O)NCCO)cc(-c3ccc(C(C)(C)C)cc3)c2)nc2ccccc21.[I-] | Active | 8 µg/mL | 8 µg/mL | 4 µg/mL | 4 µg/mL |  |  |  |  |  |  |  | 
5 | C[n+]1cc(-c2cc(C(N)=O)cc(-c3ccc(C(C)(C)C)cc3)c2)nc2ccccc21.[I-] | Active | 4 µg/mL | 4 µg/mL | 2 µg/mL | 2 µg/mL |  |  |  |  |  |  |  | 
6 | CN(C)[C@@H]1C(O)=C(C(N)=O)C(=O)[C@@]2(O)C(O)=C3C(=O)c4c(O)cccc4[C@@](C)(O)[C@H]3C[C@@H]12 [TETRACYCLINE] |  | > 64 µg/mL | 0.5 µg/mL (≈ 1.13 µM) | 64 µg/mL (≈ 144 µM) | 0.06 µg/mL (≈ 0.135 µM) |  |  |  |  |  |  |  | 
7 | Fc1cccc(-c2cnc3ccccc3n2)c1 | Active | > 64 µg/mL | > 64 µg/mL | > 64 µg/mL | > 64 µg/mL |  |  |  |  |  |  |  | 
8 | c1ccc2nccnc2c1 [QUINOXALINE] | Active | > 64 µg/mL | > 64 µg/mL | > 64 µg/mL | > 64 µg/mL |  |  |  |  |  |  |  | 
9 | CC(C)(C)c1ccc(-c2ncnc3c(CNC(=N)N)cccc23)cc1 | Active | 32 µg/mL (≈ 96 µM) | 32 µg/mL (≈ 96 µM) | 8 µg/mL (≈ 24 µM) | 4 µg/mL (≈ 12 µM) | 2 | 64 µg/mL (≈ 192 µM) | 2 | 16 µg/mL (≈ 48 µM) | Active | 8 µg/mL (≈ 24 µM) |  | 
10 | CC(=N)NCc1cccc2c(-c3ccc(C(C)(C)C)cc3)ncnc12 | Active | 64 µg/mL (≈ 193 µM) | 64 µg/mL (≈ 193 µM) | 64 µg/mL (≈ 193 µM) | 32 µg/mL (≈ 96.3 µM) |  |  |  |  |  |  |  | 
11 | CC(C)(C)c1ccc(-c2ccnc3c(CNC(=N)N)ccnc23)cc1 | Active | 64 µg/mL (≈ 192 µM) | 32 µg/mL (≈ 96 µM) | 8 µg/mL (≈ 24 µM) | 8 µg/mL (≈ 24 µM) | 1 | 64 µg/mL (≈ 192 µM) | 1 | 16 µg/mL (≈ 48 µM) | Active | 8 µg/mL (≈ 24 µM) | 2 | 
12 | C[n+]1cc(-c2ccccc2)nc2ccccc21.[I-] | Active | > 64 µg/mL | 32 µg/mL | 8 µg/mL | 4 µg/mL |  |  |  |  |  |  |  | 
13 | C[n+]1cc(-c2ccc(C(C)(C)C)cc2)nc2ccccc21.[I-] | Active | 16 µg/mL | 16 µg/mL | 1 µg/mL | 0.5 µg/mL | 4 | 64 µg/mL | 16 | 16 µg/mL |  | 8 µg/mL |  | 
14 | CC(C)(C)c1ccc(-c2cnc3ccccc3n2)cc1 | Active | > 64 µg/mL | > 64 µg/mL | > 64 µg/mL | > 64 µg/mL |  |  |  |  |  |  |  | 
15 | CC(C)(C)c1ccc(-c2cc(C(N)=O)cc(-c3cnc4ccccc4n3)c2)cc1 | Active | > 64 µg/mL | > 64 µg/mL | > 64 µg/mL | > 64 µg/mL |  |  |  |  |  |  |  | 
16 | CC(C)(C)c1cccc(-c2cnc3c(CNC(=N)N)cccc3n2)c1 | Active | 16 µg/mL (≈ 48 µM) | 8 µg/mL (≈ 24 µM) | 4 µg/mL (≈ 12 µM) | 4 µg/mL (≈ 12 µM) | 2 | 32 µg/mL (≈ 96 µM) | 1 | 8 µg/mL (≈ 24 µM) |  | 4 µg/mL (≈ 12 µM) | 2 | Active
